Test results: publication PMC7810645 (Targeted Oncology, 2020)
Where two headings read alike, the source gives them in different places.

How the values were obtained:
[1] = tested on: patients; settings: cited from earlier work
[2] = tested on: patients with recurrent, platinum-sensitive ovarian cancer; settings: niraparib 300 mg daily + bevacizumab 15 mg/kg d1 q21d vs niraparib 300 mg daily alone; cited from earlier work
[3] = tested on: patients with high-grade epithelial ovarian, fallopian tube, or primary peritoneal cancer; assay type: in vivo, human
Method in brief: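 Patients had newly diagnosed stage IIIB–IV disease, ECOG 0–1 and no prior anticancer therapy. All received six cycles of carboplatin AUC 5 plus paclitaxel 175 mg/m2 and bevacizumab, each d1 q21d. Oral maintenance drug began within 9 weeks, continuous BID in 28-day cycles, first dose 7 days before bevacizumab. Three-patient cohorts (Fibonacci triplets). DLTs were assessed over the first two cycles, with AEs graded by CTCAE v4.03.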

[4] = Rucaparib plasma pharmacokinetics in patients; assay type: in vivo, human; settings: for AUC(0-t) / Tmax / Cmax: human, plasma, oral; for Tmax: mean (±SD)
Method in brief: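 Oral dosing was 400, 500 or 600 mg BID. Cycle 1 blood was drawn on day −7 (first dose, before bevacizumab), day 1 (bevacizumab infusion) and day 21, at 1, 2, 3, 4, 6, 8 and 24 h post-dose. Plasma was assayed by validated HPLC-MS. Day −7 yielded Cmax, Tmax and AUC0–8h, and days 1/21 gave steady-state Cmax, Cmin and AUC, all by noncompartmental analysis. Summaries were mean, SD, CV, median and geometric mean.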

[5] = tested on: patients; settings: rucaparib 600 mg BID single agent, ARIEL3; cited from earlier work
[6] = tested on: PARP1; settings: read-out: IC50, enzymatic activity of PARP1; cited from earlier work
[7] = tested on: PARP2; settings: read-out: IC50, enzymatic activity of PARP2; cited from earlier work
[8] = tested on: PARP enzymes at sites of DNA damage; settings: cited from earlier work
[9] = rucaparib 400 mg BID (n = 3) + bevacizumab
[10] = rucaparib 500 mg BID (n = 3) + bevacizumab
[11] = rucaparib 600 mg BID (n = 3) + bevacizumab
[12] = steady state, day 1 (bevacizumab infusion), 400 mg BID, n 3
[13] = steady state, day 1 (bevacizumab infusion), 500 mg BID, n 3
[14] = steady state, day 1 (bevacizumab infusion), 600 mg BID, n 3
[15] = steady state, day 21, with bevacizumab, 400 mg BID, n 2
[16] = steady state, day 21, with bevacizumab, 500 mg BID, n 3
[17] = steady state, day 21, with bevacizumab, 600 mg BID, n 2

NC(=O)c1cccc2cn(-c3ccc([C@@H]4CCCNC4)cc3)nc12 [niraparib]
incidence of thrombocytopenia and hypertension ([1]; vs olaparib or rucaparib): higher incidence | PFS adjusted hazard ratio [2]: 0.35

CNCc1ccc(-c2[nH]c3cc(F)cc4c3c2CCNC4=O)cc1 [rucaparib]
maximum tolerated dose (MTD) ([3]; BID, combined with bevacizumab 15 mg/kg d1 q21d): 500 mg | safety concerns from the combination of rucaparib and bevacizumab ([3]; all dose cohorts): no new safety concerns | Anemia, grade 1: number of patients with an event [3, 9]: 1 | Arthralgia, grade 1: number of patients with an event [3, 9]: 2 (2) | Arthralgia, grade 1: number of total events [3, 9]: 2 (2) | Cutaneous erythema, grade 1: number of patients with an event [3, 9]: 1 | Fatigue, grade 1: number of patients with an event [3, 9]: 1 | Feet paresthesia, grade 1: number of patients with an event [3, 9]: 1 | Genital herpes, grade 1: number of patients with an event [3, 9]: 1 | Genital herpes, grade 2: number of patients with an event [3, 9]: 1 | Headache, grade 1: number of patients with an event [3, 9]: 1 | Mucosal dryness, grade 1: number of patients with an event [3, 9]: 1 | Nausea, grade 1: number of patients with an event [3, 9]: 1 | Neuropathy, grade 1: number of patients with an event [3, 9]: 1 | Transaminases increase, grade 1: number of patients with an event [3, 9]: 1 | dose-limiting toxicities (DLTs) ([3]; rucaparib 400 mg BID + bevacizumab 15 mg/kg d1 q21d): No DLTs | Abdominal pain, grade 1: number of patients with an event [3, 10]: 1 | Arthralgia, grade 1: number of patients with an event [3, 10]: 1 | Bleeding gums, grade 1: number of patients with an event [3, 10]: 1 | Diarrhea, grade 1: number of patients with an event [3, 10]: 1 | Diarrhea, grade 1: number of total events [3, 10]: 3 | Dysgeusia, grade 1: number of patients with an event [3, 10]: 1 | Dysgeusia, grade 2: number of patients with an event [3, 10]: 1 | Fatigue, grade 1: number of patients with an event [3, 10]: 1 | Flushes, grade 1: number of patients with an event [3, 10]: 1 | High cholesterol, grade 1: number of patients with an event [3, 10]: 1 | High cholesterol, grade 2: number of patients with an event [3, 10]: 1 | Hypertension, grade 2: number of patients with an event [3, 10]: 3 (3) | Hypertension, grade 2: number of total events [3, 10]: 3 (3) | Insomnia, grade 2: number of patients with an event [3, 10]: 1 | Nausea, grade 1: number of patients with an event [3, 10]: 2 (2) | Nausea, grade 1: number of total events [3, 10]: 2 (2) | Transaminases increase, grade 1: number of patients with an event [3, 10]: 1 | Vomiting, grade 1: number of patients with an event [3, 10]: 1 | dose-limiting toxicities (DLTs) ([3]; rucaparib 500 mg BID + bevacizumab 15 mg/kg d1 q21d): No DLTs | ALT increase, grade 2: number of patients with an event [3, 11]: 1 | ALT increase, grade 3: number of patients with an event [3, 11]: 1 | AST increase, grade 2: number of patients with an event [3, 11]: 1 | AST increase, grade 3: number of patients with an event [3, 11]: 1 | Abdominal pain, grade 1: number of patients with an event [3, 11]: 1 | Arthralgia, grade 1: number of patients with an event [3, 11]: 1 | Arthralgia, grade 2: number of patients with an event [3, 11]: 1 | Constipation, grade 2: number of patients with an event [3, 11]: 1 | Depression, grade 1: number of patients with an event [3, 11]: 1 | Depression, grade 1: number of total events [3, 11]: 2 | Depression, grade 2: number of patients with an event [3, 11]: 1 | Depression, grade 3: number of patients with an event [3, 11]: 1 | Diarrhea, grade 1: number of patients with an event [3, 11]: 1 | Dysgeusia, grade 1: number of patients with an event [3, 11]: 1 | Epigastralgia, grade 1: number of patients with an event [3, 11]: 1 | Fatigue, grade 1: number of patients with an event [3, 11]: 1 | Fever, grade 2: number of patients with an event [3, 11]: 1 | Hallucination, grade 3: number of patients with an event [3, 11]: 1 | Headache, grade 1: number of patients with an event [3, 11]: 1 | Lack of appetite, grade 1: number of patients with an event [3, 11]: 1 | Limb pain, grade 1: number of patients with an event [3, 11]: 1 | Mucositis, grade 1: number of patients with an event [3, 11]: 1 | Nausea, grade 1: number of patients with an event [3, 11]: 3 | Nausea, grade 1: number of total events [3, 11]: 4 | Nausea, grade 2: number of patients with an event [3, 11]: 1 | Nausea, grade 2: number of total events [3, 11]: 3 | Neutrophils decreased, grade 2: number of patients with an event [3, 11]: 1 | Skin bruises, grade 1: number of patients with an event [3, 11]: 1 | Stranguria, grade 1: number of patients with an event [3, 11]: 1 | Toothache, grade 1: number of patients with an event [3, 11]: 1 | patients affected by DLTs ([3]; rucaparib 600 mg BID + bevacizumab 15 mg/kg d1 q21d): two out of three patients | range of trough concentrations ([4]; 400 mg BID): 1.5 to 1.6 µg/mL | range of trough concentrations ([4]; 500 mg BID): 1.8 to 2.0 µg/mL | range of trough concentrations ([4]; 600 mg BID): 1.6 to 2.1 µg/mL | dose proportionality of plasma exposure ([4]; 400-600 mg BID): approximately dose proportional | Cmax and AUC at steady state (days 1 and 21) relative to day −7 ([4]; all dose levels): two to three times higher | Cmin, mean (±SD) ([4]; first administration, day −7, 400 mg BID, n 3): 200 ± 100 ng/mL | Cmin, mean (±SD) ([4]; first administration, day −7, 500 mg BID, n 3): 400 ± 100 ng/mL | Cmin, mean (±SD) ([4]; first administration, day −7, 600 mg BID, n 3): 300 ± 200 ng/mL | AUC(0-t) ([4]; 400 mg): 3400 ± 800 ng·h/mL | Tmax ([4]; 400 mg, first administration, day −7, 400 mg BID, n 3): 3.4 ± 0.7 h | AUC(0-t) ([4]; 500 mg): 4700 ± 1900 ng·h/mL | Cmax ([4]; 500 mg): 900 ± 600 ng/mL | Tmax ([4]; 500 mg, steady state, day 21, with bevacizumab, 500 mg BID, n 3): 2 ± 1 h | AUC(0-t) ([4]; 600 mg): 4900 ± 1600 ng·h/mL | Cmax ([4]; 600 mg): 1000 ± 200 ng/mL | Tmax ([4]; 600 mg, first administration, day −7, 600 mg BID, n 3): 3.4 ± 1.2 h | Tmax [4, 12]: 4.6 ± 2.9 h | Tmax [4, 13]: 1.7 ± 1.2 h | Tmax [4, 14]: 3 ± 1 h | CmaxSS, mean (±SD) [4, 12]: 2400 ± 200 ng/mL | CminSS, mean (±SD) [4, 12]: 1400 ± 300 ng/mL | Ctrough, mean (±SD) [4, 12]: 1600 ± 100 ng/mL | CmaxSS, mean (±SD) [4, 13]: 2600 ± 500 ng/mL | CminSS, mean (±SD) [4, 13]: 1600 ± 700 ng/mL | Ctrough, mean (±SD) [4, 13]: 1800 ± 700 ng/mL | CmaxSS, mean (±SD) [4, 14]: 2600 ± 500 ng/mL | CminSS, mean (±SD) [4, 14]: 1400 ± 300 ng/mL | Ctrough, mean (±SD) [4, 14]: 1600 ± 100 ng/mL | CmaxSS, mean (±SD) [4, 15]: 2600 ± 900 ng/mL | CminSS, mean (±SD) [4, 15]: 1300 ± 400 ng/mL | Ctrough, mean (±SD) [4, 15]: 1500 ± 300 ng/mL | CmaxSS, mean (±SD) [4, 16]: 2300 ± 400 ng/mL | CminSS, mean (±SD) [4, 16]: 1500 ± 500 ng/mL | Ctrough, mean (±SD) [4, 16]: 2000 ± 600 ng/mL | CmaxSS, mean (±SD) [4, 17]: 2500 ± 1300 ng/mL | CminSS, mean (±SD) [4, 17]: 1600 ± 1200 ng/mL | Ctrough, mean (±SD) [4, 17]: 2100 ± 300 ng/mL | patients with dose reduction due to a TEAE [5]: 55% | patients with grade 3 or higher TEAEs [5]: 56% | patients with grade 3 or higher anemia [5]: 19% | incidence of increased alanine/aspartate aminotransferase levels ([1]; vs olaparib or niraparib): higher incidence

Cn1ncnc1[C@H]1c2n[nH]c(=O)c3cc(F)cc(c23)N[C@@H]1c1ccc(F)cc1 [talazoparib]
IC50 [6]: […] | IC50 [7]: […] | potency for DNA trapping [8]: more potent DNA trapping abilities

bevacizumab
most frequent bevacizumab-related AE ([3]; combination with rucaparib): hypertension
